# In article PMC8753982 (ACS chemical neuroscience, 2019):
# Entries after “also recorded” stand apart in the source; their conditions may differ.
# Experiments:
# [1] = molecular target: T1, endogenous mGlu5 in striatal neurons (Rattus norvegicus, UniProt P31424); test: Single cell Ca2+ imaging; format: cell-based; details: for effect on Quis-mediated Ca2+ responses (intracellular mGlu5): compound at 1, 5, 10 μM; for effect on single cell intracellular responses at 10-fold IC50: at 10-fold their IC50 values (refs 20, 25)
# Procedure, shortened: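 Primary striatal cultures from 1-day-old neonatal rat pups, on gridded glass dishes, loaded with 5 μM Oregon Green 488 BAPTA-AM. Cultures were preincubated with 20 μM CPCCOEt (mGlu1 antagonist) plus 25 μM AMPA receptor antagonist, then imaged by confocal microscopy during agonist (Quis 10 μM) and NAM (1, 5, 10 μM) exposure. Signals were taken as fractional fluorescence change over basal and normalized to Quis response (% Quis).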
# [2] = molecular target: T1, endogenous mGlu5 in striatal neurons; test: Fluorescence-based Ca2+ flux assay with a microplate reader; format: cell-based
# [3] = molecular target: endogenous mGlu5 in cortical neurons (Rattus norvegicus, UniProt P31424); test: as above; format: cell-based
# [4] = system: mGlu5; details: read-out: published IC50; cited from earlier work
# [5] = molecular target: T2, endogenous mGlu5 in hippocampal neurons (Rattus norvegicus, UniProt P31424); test: Fluorescence-based Ca2+ flux assay with a microplate reader; format: cell-based
# [6] = molecular target: mGlu5 (mGlu5/HEK stable cell line) (Rattus norvegicus, UniProt P31424); test: as above; format: cell-based; details: for LLE: LLE = pIC50 − log P (consensus log Po/w Table 1, IC50 Table 3)
# [7] = system: mGlu5 (mGlu5/HEK cells); test: Single cell Ca2+ imaging; format: cell-based; details: for effect on DHPG-induced oscillatory Ca2+ response: DHPG 100 μM, NAM applied after agonist at 1, 5, 10 μM; for effect of NAM pretreatment on DHPG or Quis-mediated Ca2+ responses: DHPG 100 μM or Quis 10 μM
# [8] = system: mGlu5 (mGlu5/HEK stable cell line); test: Fluorescence-based Ca2+ flux assay with a microplate reader; format: cell-based; details: LLE = pIC50 − log P (consensus log Po/w Table 1, IC50 Table 3)
# [9] = molecular target: T2, endogenous mGlu5 in hippocampal neurons; test: Single cell Ca2+ imaging; format: cell-based; details: pretreatment 1 μM, Quis 10 μM
# Chain of endogenous mGlu5 in cortical neurons (P31424 21-1203): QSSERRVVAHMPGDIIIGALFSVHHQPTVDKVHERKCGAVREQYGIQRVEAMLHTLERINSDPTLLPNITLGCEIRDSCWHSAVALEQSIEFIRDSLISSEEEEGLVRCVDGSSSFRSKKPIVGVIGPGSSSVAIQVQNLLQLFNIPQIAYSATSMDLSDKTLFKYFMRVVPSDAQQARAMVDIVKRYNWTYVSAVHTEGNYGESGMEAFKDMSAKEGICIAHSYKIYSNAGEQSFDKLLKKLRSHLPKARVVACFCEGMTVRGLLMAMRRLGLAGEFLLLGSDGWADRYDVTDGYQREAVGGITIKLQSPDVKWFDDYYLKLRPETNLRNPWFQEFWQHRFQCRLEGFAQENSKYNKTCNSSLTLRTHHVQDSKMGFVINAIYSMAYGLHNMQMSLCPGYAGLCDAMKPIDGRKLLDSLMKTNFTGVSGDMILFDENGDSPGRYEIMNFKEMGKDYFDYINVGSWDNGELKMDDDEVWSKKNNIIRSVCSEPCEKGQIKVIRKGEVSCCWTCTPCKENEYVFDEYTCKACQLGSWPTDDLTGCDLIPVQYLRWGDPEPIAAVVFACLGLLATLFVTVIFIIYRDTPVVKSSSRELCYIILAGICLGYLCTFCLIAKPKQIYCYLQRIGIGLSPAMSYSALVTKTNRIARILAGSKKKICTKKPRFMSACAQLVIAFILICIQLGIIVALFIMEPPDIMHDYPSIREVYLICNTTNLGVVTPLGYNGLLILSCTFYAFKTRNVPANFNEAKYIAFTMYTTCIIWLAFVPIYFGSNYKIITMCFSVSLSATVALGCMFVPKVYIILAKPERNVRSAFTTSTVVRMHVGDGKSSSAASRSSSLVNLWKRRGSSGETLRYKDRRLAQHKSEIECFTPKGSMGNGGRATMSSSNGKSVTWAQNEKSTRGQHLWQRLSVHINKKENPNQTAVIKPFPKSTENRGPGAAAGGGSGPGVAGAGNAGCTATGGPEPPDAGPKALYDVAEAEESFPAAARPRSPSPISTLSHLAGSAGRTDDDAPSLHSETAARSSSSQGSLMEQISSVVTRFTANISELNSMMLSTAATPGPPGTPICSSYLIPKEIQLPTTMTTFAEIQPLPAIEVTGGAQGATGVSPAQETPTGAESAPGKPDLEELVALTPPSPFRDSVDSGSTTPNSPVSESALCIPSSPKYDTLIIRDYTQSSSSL
# T2 sequence (P31424 21-1203): as above
# T1 sequence (P31424 21-1203): as above
# Chain of mGlu5 (mGlu5/HEK stable cell line) (Rattus norvegicus, UniProt P31424) (P31424 21-1203): as above
# Chain of mGlu5 (mGlu5/HEK stable cell line) (P31424 21-1203): as above
structure (smiles),measurement,setting,value
"NC(CC1c2ccccc2Sc2ccccc21)(C(=O)O)C1CC(C(=O)O)C1 (mixture of isomers) [LY393053, 2-Amino-2-(3-cis/trans-carboxycyclobutyl)-3-(9H-thioxanthen-9-yl) propionic acid]",effect on Quis-mediated Ca2+ responses (intracellular mGlu5),"[1]; striatal neurons, Quis 10 μM","neither 5MPEP,[34] a neutral allosteric modulator, nor LY393053 affected Quis-induced Ca^2+ rises"
"Cc1cccnc1C#Cc1ccccc1 [5MPEP, 5-methyl-6-(phenylethynyl)-pyridine]",effect on Quis-mediated Ca2+ responses (intracellular mGlu5),"[1]; striatal neurons, Quis 10 μM","neither 5MPEP,[34] a neutral allosteric modulator, nor LY393053 affected Quis-induced Ca^2+ rises"
"COC(=O)N1CC[C@@H]2[C@H]1CCC[C@@]2(O)C#Cc1cccc(C)c1 [AFQ056, methyl (3aR,4S,7aR)-4-hydroxy-4-[(3-methylphenyl)ethynyl]octahydro-1H-indole-1-carboxylate]",IC50,[2],9440 ± 3780 nM
same,fold shift of IC50 between mGlu5/HEK cells and striatal cultures,[2],250 fold
same,IC50,[3],270 ± 73 nM
same,IC50,[4],30 nM
same,IC50,[5],257 ± 27.4 nM
same,LLE,[6],4.57
same,effect on DHPG-induced oscillatory Ca2+ response,[7],inhibited; also recorded: blocked
same,effect on Quis-induced Ca2+ response,"[7]; Quis 10 μM, NAM at 1, 5, 10 μM",inhibited; also recorded: blocked
same,effect of NAM pretreatment on DHPG or Quis-mediated Ca2+ responses,[7],completely blocked
same,effect on Quis-mediated Ca2+ responses (intracellular mGlu5),"[1]; striatal neurons, Quis 10 μM","neither 1, 5, nor 10 μM AFQ056 blocked Quis-mediated Ca^2+ responses; also recorded: did not completely block; also recorded: fails to block"
same,effect on DHPG-induced Ca2+ response,"[1]; striatal neurons, pre- or post-treatment, cell-surface only agonist DHPG",blocked
"C[C@@H](Oc1nnc(-c2ccncc2)n1C)c1cc(-c2cccc(Cl)c2)on1 [AZD2066, 4-[5-[(1R)-1-[5-(3-chlorophenyl)-3-isoxazolyl]ethoxy]-4-methyl-4H-1,2,4-triazol-3-yl]pyridine]",IC50,[2],3560 ± 520 nM
same,IC50,[3],380 ± 78 nM
same,IC50,[5],96.2 ± 17.8 nM
same,LLE,[8],4.29
same,effect on DHPG-induced oscillatory Ca2+ response,[7],blocked
same,effect of NAM pretreatment on DHPG or Quis-mediated Ca2+ responses,[7],completely blocked
same,effect on single cell intracellular responses at 10-fold IC50,[1],did not block
same,effect on Quis-mediated Ca2+ responses (intracellular mGlu5),"[1]; striatal neurons, Quis 10 μM",less effective
"N[C@H](C(=O)O)c1cc(O)cc(O)c1 [DHPG, (S)-3,5-dihydroxyphenylglycine]","maximum DHPG-induced Ca2+ increase, % of the Quis-induced response","[2]; plate reader, cell type not given",15–20%
"CN1CC(=O)N=C1NC(=O)Nc1cccc(Cl)c1 [Fenobam, N-(3-chlorophenyl)-N′-(4,5-dihydro-1-methyl-4-oxo-1H-imidazol-2-yl)urea]",IC50,[2],2930 ± 480 nM
same,fold shift of IC50 between mGlu5/HEK cells and striatal cultures,[2],16 fold
same,IC50,[3],807 ± 53.5 nM
same,LLE,"[3]; cortical, LLE = pIC50 − log P (consensus log Po/w Table 1, IC50 Table 3)",2.94
same,IC50,[5],442 ± 150 nM
same,LLE,[6],5.50
same,effect on Quis-induced Ca2+ response at 1 μM NAM,[9],less effective
same,effect on DHPG-induced oscillatory Ca2+ response,[7],blocked
same,effect on Quis-induced Ca2+ response at 1 μM NAM,"[7]; pretreatment 1 μM, Quis 10 μM",less effective
same,effect of NAM pretreatment on DHPG or Quis-mediated Ca2+ responses,[7],completely blocked
same,effect on single cell intracellular responses at 10-fold IC50,[1],did not block
same,effect on Quis-mediated Ca2+ responses (intracellular mGlu5),"[1]; striatal neurons, Quis 10 μM",less effective
same,effect on Quis-induced Ca2+ response at 1 μM NAM,"[1]; striatal, pretreatment 1 μM, Quis 10 μM",less effective
"Cc1cccc(C#Cc2ccccc2)n1 [MPEP, 2-methyl-6-(phenylethynyl)pyridine]",effect on DHPG-induced oscillatory Ca2+ response,[7],blocked
same,effect of NAM pretreatment on DHPG or Quis-mediated Ca2+ responses,[7],completely blocked
"N[C@@H](Cn1oc(=O)[nH]c1=O)C(=O)O [Quis, Quisqualate]",EC50,[2],1310 ± 360 nM
same,"fold difference in EC50 between the cortical and hippocampal neurons and the striatum, respectively",[2]; Quis,8–10 fold
same,fold difference in the EC50 for Quis in HEK cells versus striatal neurons,[2]; mGlu5/HEK versus endogenous mGlu5-expressing striatal neurons,42 fold
same,Quis EC80,[2]; striatal,5250 ± 1430 nM
same,difference in EC50 between cell surface and intracellular mGlu5,"[2]; striatum, Quis with versus without LY393053 20 μM",no difference in EC50
same,EC50,[3],168 ± 55.8 nM
same,"fold difference in potency, Quis with versus without LY393053","[3]; cortex, LY393053 20 μM",~1.8 fold
same,Quis EC80,[3]; cortical,670 ± 223 nM
same,EC50,[5],122 ± 12.1 nM
same,Quis EC80,[5]; hippocampal,515 ± 51.4 nM
same,"fold difference in potency, Quis with versus without LY393053","[5]; hippocampus, LY393053 20 μM",~1.8 fold
same,Quis EC80,[6],125 ± 32.3 nM
"Cc1nc(C#Cc2ccnc(Cl)c2)c(C)n1-c1ccc(F)cc1 [RG7090, 2-chloro-4-((1-(4-fluorophenyl)-2,5-dimethyl-1H-imidazol-4-yl)ethynyl)pyridine]",IC50,[2],62 ± 17.5 nM
same,IC50,[3],80.2 ± 16.8 nM
same,fold difference of potency in cortical neurons versus HEK cells,[3],45 fold
same,IC50,[5],8.97 ± 3.4 nM
same,LLE,[8],4.59
same,effect on DHPG-induced oscillatory Ca2+ response,[7],blocked
same,effect of NAM pretreatment on DHPG or Quis-mediated Ca2+ responses,[7],completely blocked
same,effect on Quis-mediated Ca2+ responses (intracellular mGlu5),"[1]; striatal neurons, Quis 10 μM",most effective; also recorded: very effective
